Experimental findings from ChEMBL document CHEMBL3244146, “Pyranenamines: a new series of antiallergic compounds” (1979) are described below.

Assay [1] has as its system Lung. Nature of the assay: Antiallergic activity in passively sensitized albino rat lungs assessed as inhibition of antigen-induced histamine release at 1 x 10^-6 M by fluorometric analysis relative to control. The format is functional. An outline of the steps:
(§1)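 Fragmented lung from adult male Charles River albino rats, passively sensitized, then antigen-challenged with compound present; released histamine measured fluorometrically; inhibition reported relative to control, with replicate count given as number of separate lung preparations.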

Assay [2] relates to Lung. Nature of the assay: Antiallergic activity in passively sensitized albino rat lungs assessed as inhibition of antigen-induced histamine release at 1 x 10^-7 M by fluorometric analysis relative to control. Format: functional. An outline of the steps: as §1
In assay [3] the test system is Rattus norvegicus. Nature of the assay: Antiallergic activity in iv dosed rat assessed as inhibition of egg albumin-induced passive cutaneous anaphylaxis treated for 30 secs followed by egg albumin-challenge measured after 30 mins. Format: functional. The note with it: 0.5 h, read-out: ID50 (the source's name).
Assay [4] has as its system Lung. Nature of the assay: Antiallergic activity in passively sensitized albino rat lungs assessed as inhibition of antigen-induced histamine release at 1 x 10^-5 M by fluorometric analysis relative to control. The format is functional. In short, it runs like this: as §1
In assay [5] the test system is Rattus norvegicus. Nature of the assay: Antiallergic activity in po dosed rat assessed as inhibition of egg albumin-induced passive cutaneous anaphylaxis treated for 15 mins followed by egg albumin-challenge measured after 30 mins. The note with it: read-out: ID50 (the source's name). The format is functional. An outline of the steps:
(§2)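 Oral PCA in rats: intradermal antiserum at four back sites (dose giving ~12×12 mm wheal), compound po 48 h later, 15 min before iv challenge with 0.5 mL saline containing 5 mg Evans blue plus 5 mg egg albumin; skin bluing read 30 min after challenge on two axes per wheal; six rats per dose versus ≥6 vehicle controls; percent inhibition from mean wheal size, one-sided t test.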

Assay [6] has as its system Lung. Nature of the assay: Antiallergic activity in passively sensitized albino rat lungs assessed as inhibition of antigen-induced histamine release at 1 x 10^-8 M by fluorometric analysis relative to control. Format: functional. In short, it runs like this: as §1
Assay [7] concerns Rattus norvegicus. The assay can be described thus: Antiallergic activity in rat assessed as inhibition of egg albumin-induced passive cutaneous anaphylaxis at 10 mg/kg, iv treated for 30 secs followed by egg albumin-challenge measured after 30 mins relative to control. Format: functional. The note with it: 0.5 h.
For assay [8], the system named is Rattus norvegicus. The assay can be described thus: Antiallergic activity in rat assessed as inhibition of egg albumin-induced passive cutaneous anaphylaxis at 5 mg/kg, iv treated for 30 secs followed by egg albumin-challenge measured after 30 mins relative to control. The format is functional. The note with it: 0.5 h.
A short description of assay [9]: Antiallergic activity in passively sensitized rhesus monkey lungs assessed as inhibition of antigen-induced histamine release at 3.3 x 10^-5 M by fluorometric analysis relative to control. The format is functional, Macaca mulatta, Lung. An outline of the steps: (§3)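 Passively sensitized fragmented lung from a young adult male rhesus monkey, challenged with IgE-antihuman IgE; histamine release measured fluorometrically and SRS-A estimated by guinea pig ileum bioassay; inhibition relative to control; replicates given as number of separate lung preparations.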

Assay [10] is described as follows: Antiallergic activity in passively sensitized rhesus monkey lungs assessed as inhibition of antigen-induced slow reacting substance of anaphylaxis release at 6.6 x 10^-6 M relative to control. Format: functional, Macaca mulatta, Lung. An outline of the steps: as §3
A short description of assay [11]: Antiallergic activity in passively sensitized rhesus monkey lungs assessed as inhibition of antigen-induced histamine release at 6.6 x 10^-6 M by fluorometric analysis relative to control. Format: functional, Macaca mulatta, Lung. An outline of the steps:
as §3

A short description of assay [12]: Antiallergic activity in passively sensitized rhesus monkey lungs assessed as inhibition of antigen-induced slow reacting substance of anaphylaxis release at 3.3 x 10^-5 M relative to control. Format: functional, Macaca mulatta, Lung. In short, it runs like this: as §3
Assay [13] in a line: Antiallergic activity in passively sensitized rhesus monkey lungs assessed as inhibition of antigen-induced slow reacting substance of anaphylaxis release at 1.6 x 10^-4 M relative to control. The format is functional, Macaca mulatta, Lung. An outline of the steps:
as §3

Assay [14] relates to Lung. The assay can be described thus: Antiallergic activity in passively sensitized albino rat lungs assessed as inhibition of antigen-induced histamine release at 6.6 x 10^-7 M by fluorometric analysis relative to control. The format is functional. An outline of the steps: as §1
The subject of assay [15] is Lung. The assay can be described thus: Antiallergic activity in passively sensitized albino rat lungs assessed as inhibition of antigen-induced histamine release at 1.6 x 10^-4 M by fluorometric analysis relative to control. The format is functional. An outline of the steps: as §1
Assay [16] deals with Lung. Nature of the assay: Antiallergic activity in passively sensitized albino rat lungs assessed as inhibition of antigen-induced histamine release at 6.6 x 10^-6 M by fluorometric analysis relative to control. The format is functional. In short, it runs like this: as §1
Assay [17] can be described thus: Antiallergic activity in passively sensitized rhesus monkey lungs assessed as inhibition of antigen-induced histamine release at 1.6 x 10^-4 M by fluorometric analysis relative to control. Format: functional, Macaca mulatta, Lung. In short, it runs like this:
as §3

The test system of assay [18] is Rattus norvegicus. The assay can be described thus: Antiallergic activity in rat assessed as inhibition of egg albumin-induced passive cutaneous anaphylaxis at 0.5 mg/kg, iv treated for 30 secs followed by egg albumin-challenge measured after 30 mins relative to control. The format is functional. The following applies: 0.5 h.
For assay [19], the system named is Rattus norvegicus. The assay can be described thus: Antiallergic activity in rat assessed as inhibition of egg albumin-induced passive cutaneous anaphylaxis at 25 mg/kg, po treated for 15 mins followed by egg albumin-challenge measured after 30 mins relative to control. Format: functional. In short, it runs like this: as §2
Assay [20] concerns Rattus norvegicus. The assay can be described thus: Antiallergic activity in rat assessed as inhibition of egg albumin-induced passive cutaneous anaphylaxis at 50 mg/kg, po treated for 15 mins followed by egg albumin-challenge measured after 30 mins relative to control. Format: functional. An outline of the steps: as §2
Assay [21] is described as follows: Antiallergic activity in passively sensitized rhesus monkey lungs assessed as inhibition of antigen-induced histamine release at 1 x 10^-4 M by fluorometric analysis relative to control. Format: functional, Macaca mulatta, Lung. In short, it runs like this: as §3
A short description of assay [22]: Antiallergic activity in passively sensitized rhesus monkey lungs assessed as inhibition of antigen-induced histamine release at 1 x 10^-5 M by fluorometric analysis relative to control. The format is functional, Macaca mulatta, Lung. An outline of the steps:
as §3

A short description of assay [23]: Antiallergic activity in passively sensitized rhesus monkey lungs assessed as inhibition of antigen-induced slow reacting substance of anaphylaxis release at 1 x 10^-4 M relative to control. Format: functional, Macaca mulatta, Lung. An outline of the steps: as §3
Assay [24] is described as follows: Antiallergic activity in passively sensitized rhesus monkey lungs assessed as inhibition of antigen-induced slow reacting substance of anaphylaxis release at 1 x 10^-5 M relative to control. The format is functional, Macaca mulatta, Lung. An outline of the steps:
as §3

For `CCC(=O)Nc1cc(N/C(C)=C2\C(=O)OC(=O)C(C(C)=O)=C2O)ccc1O`, the “inhibition (INH)” value in the assay with Lung [1] was found to be 66%; with Lung [2] it was 70%; in the assay with Lung [4], 65%; with Lung [6], 41%. In addition, the ED50 in the assay on Rattus norvegicus [3] was found to be 0.4 mg/kg; in the assay on Rattus norvegicus [5], 0.6 mg/kg.

On to `CC(=O)C1=C(O)/C(=C(\C)Nc2ccc(Cl)cc2)C(=O)OC1=O`, for which the inhibition in vivo – broadly, the drop in the measured response relative to a control, in per cent – at 10 mg/kg with Rattus norvegicus [7] was found to be 84%.

Take `CC(=O)C1=C(O)/C(=C(\C)Nc2ccc(F)cc2)C(=O)OC1=O`: the inhibition in vivo at 10 mg/kg with Rattus norvegicus [7] turned out to be 54%.

On to `CC(=O)C1=C(O)/C(=C(\C)Nc2ccc([N+](=O)[O-])cc2)C(=O)OC1=O`, for which the inhibition in vivo at 10 mg/kg in the assay with Rattus norvegicus [7] stood at 17%.

With `CCOC(=O)c1ccccc1N/C(C)=C1\C(=O)OC(=O)C(C(C)=O)=C1O`, the inhibition in vivo at 5 mg/kg in the assay with Rattus norvegicus [8] was 18%.

For `COC(=O)c1ccc(N/C(C)=C2\C(=O)OC(=O)C(C(C)=O)=C2O)cc1`, in the assay on Rattus norvegicus [8], the inhibition in vivo at 5 mg/kg came to 6%.

For `CC(=O)C1=C(O)/C(=C(\C)Nc2ccc(C)cc2)C(=O)OC1=O`, in the assay on Rattus norvegicus [7], the inhibition in vivo at 10 mg/kg stood at 33%.

For the compound `CC(=O)C1=C(O)/C(=C(\C)Nc2ccc(O)cc2)C(=O)OC1=O`, the “inhibition (INH)” value in assay [9] is reported as 50%; in assay [10], 8.6%; in [11], 18%; in [12], 33%; in assay [13] it was 51%; in the assay with Lung [14], 34%. The “inhibition (INH)” value in the assay with Lung [15] was determined as 45%; with Lung [16], 44%; in assay [17] it was 59%. Moreover, the ED50 with Rattus norvegicus [3] came out at 1.3 mg/kg; in the assay with Rattus norvegicus [5], 29 mg/kg.

For the compound `COc1ccc(N/C(C)=C2\C(=O)OC(=O)C(C(C)=O)=C2O)cc1`, the inhibition in vivo at 5 mg/kg in the assay on Rattus norvegicus [8] came out at 27%.

Regarding `CC(=O)Nc1ccc(N/C(C)=C2\C(=O)OC(=O)C(C(C)=O)=C2O)cc1`, the inhibition in vivo at 5 mg/kg in the assay with Rattus norvegicus [8] was 19%.

Consider `CC(=O)C1=C(O)/C(=C(\C)Nc2ccc(NC(=O)C(C)C)cc2)C(=O)OC1=O`, for which the “inhibition (INH)” value with Lung [1] was found to be 60%; with Lung [4] it was 92%. Further, the inhibition in vivo at 0.5 mg/kg in the assay on Rattus norvegicus [18] turned out to be 64%. The inhibition in vivo at 25 mg/kg in the assay on Rattus norvegicus [19] was 4%.

Turning to `CC(=O)C1=C(O)/C(=C(\C)Nc2cc(N)cc(N)c2)C(=O)OC1=O`, the ED50 worked out at 0.5 mg/kg with Rattus norvegicus [3] and 0.9 mg/kg with Rattus norvegicus [5].

With `CC(=O)Nc1cc(NC(C)=O)cc(N/C(C)=C2\C(=O)OC(=O)C(C(C)=O)=C2O)c1`, in the assay with Rattus norvegicus [20], the inhibition in vivo at 50 mg/kg was -1%. In addition, in the assay with Rattus norvegicus [3], the ED50 amounted to 0.01 mg/kg.

`CC(=O)C1=C(O)/C(=C(\C)Nc2ccc(Cl)c(Cl)c2)C(=O)OC1=O`: the inhibition in vivo at 10 mg/kg with Rattus norvegicus [7] worked out at 10%.

Regarding `CC(=O)C1=C(O)/C(=C(\C)Nc2ccc(O)c(NC(=O)C(C)C)c2)C(=O)OC1=O`, the “inhibition (INH)” value in the assay on Lung [1] is on record as 78%; with Lung [2] it was 81%. In addition, the ED50 came out at 0.2 mg/kg in the assay with Rattus norvegicus [3] and 3.3 mg/kg in the assay with Rattus norvegicus [5].

Consider `CC(=O)C1=C(O)/C(=C(\C)Nc2cc(N)cc(O)c2)C(=O)OC1=O.Cl`, for which the “inhibition (INH)” value in [21] is on record as 24%; in [22], -0.7%; in assay [23] it was 18%; in assay [24], 5%. For the same compound, the ED50 with Rattus norvegicus [3] was 0.5 mg/kg; with Rattus norvegicus [5], 8 mg/kg.
